biological target: Aurora kinase B/Inner centromere protein (Homo sapiens, UniProt Q96GD4); assay: Inhibition of AURKB/INCENP (unknown origin) preincubated for 15 mins prior to ATP addition by FRET-based homogenous assay; assay type: protein-complex assay; settings: not given
Summary of the method: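 The enzyme was AURKB/INCENP in a FRET-based homogeneous assay run to kit specifications, with ATP at 128 μM. […] Each IC50 came from a single determination, reported with its standard fitting error.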

Chain of Aurora kinase B/Inner centromere protein (Q96GD4 whole entry): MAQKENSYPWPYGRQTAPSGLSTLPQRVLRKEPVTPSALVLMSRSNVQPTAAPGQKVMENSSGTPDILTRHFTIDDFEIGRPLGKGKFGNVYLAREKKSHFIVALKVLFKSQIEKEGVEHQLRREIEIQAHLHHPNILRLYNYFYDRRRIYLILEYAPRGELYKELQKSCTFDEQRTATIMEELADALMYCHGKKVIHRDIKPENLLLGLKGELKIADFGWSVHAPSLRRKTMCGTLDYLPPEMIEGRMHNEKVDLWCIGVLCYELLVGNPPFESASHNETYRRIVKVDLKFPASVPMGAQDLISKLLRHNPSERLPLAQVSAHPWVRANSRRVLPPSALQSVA
Chain of Aurora kinase B/Inner centromere protein (Q9NQS7 whole entry, further chain): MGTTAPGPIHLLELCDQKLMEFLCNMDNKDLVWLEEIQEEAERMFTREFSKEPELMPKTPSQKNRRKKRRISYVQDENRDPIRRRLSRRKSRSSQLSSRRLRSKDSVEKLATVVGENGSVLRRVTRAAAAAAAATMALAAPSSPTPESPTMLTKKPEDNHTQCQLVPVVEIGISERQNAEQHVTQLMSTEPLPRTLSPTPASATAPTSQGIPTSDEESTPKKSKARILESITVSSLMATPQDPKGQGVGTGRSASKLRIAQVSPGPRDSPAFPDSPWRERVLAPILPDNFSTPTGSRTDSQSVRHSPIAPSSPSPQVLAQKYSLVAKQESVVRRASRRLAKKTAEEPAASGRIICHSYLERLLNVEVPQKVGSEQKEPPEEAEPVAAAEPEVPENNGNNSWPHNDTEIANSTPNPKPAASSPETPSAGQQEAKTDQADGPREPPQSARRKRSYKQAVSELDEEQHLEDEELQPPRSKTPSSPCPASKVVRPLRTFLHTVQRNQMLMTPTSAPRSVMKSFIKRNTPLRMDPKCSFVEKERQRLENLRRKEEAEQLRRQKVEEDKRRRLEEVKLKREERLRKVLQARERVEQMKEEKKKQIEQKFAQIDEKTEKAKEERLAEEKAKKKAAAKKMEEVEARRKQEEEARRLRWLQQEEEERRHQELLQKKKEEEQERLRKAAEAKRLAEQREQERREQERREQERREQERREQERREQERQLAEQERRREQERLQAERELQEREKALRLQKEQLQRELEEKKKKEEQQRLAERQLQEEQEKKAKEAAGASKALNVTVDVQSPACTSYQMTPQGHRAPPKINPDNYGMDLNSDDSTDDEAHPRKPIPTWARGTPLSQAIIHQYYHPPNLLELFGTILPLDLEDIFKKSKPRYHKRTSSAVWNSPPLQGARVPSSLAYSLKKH

**Q.** Which IC50 does the source give for `NS(=O)(=O)c1cccc(-c2n[nH]c3ccc(C(=O)NC(c4ccccc4)C4CC4)cc23)c1` (stereo not drawn) here?
**A.** Its IC50 is 5000 nM.

**Q.** With `CC[C@@H](NC(=O)c1ccc2[nH]nc(-c3ccc(OC4CCN(C)CC4)cc3)c2c1)c1ccccc1Cl` as the compound, how does the IC50 read?
**A.** The IC50 was 38 nM.

**Q.** With `O=C(NCC1(N2CCOCC2)CCCCC1)c1ccc2[nH]nc(-c3ccc(N4C5CCC4COC5)cc3)c2c1` as the compound, how does the IC50 read?
**A.** Its IC50 is 800 nM.

**Q.** Which IC50 does the source give for `O=C(N[C@H](c1ccccc1F)C1CC1)c1ccc2[nH]nc(-c3ccc(N4C5CCC4COC5)cc3)c2c1` here?
**A.** Its IC50 is 470 nM.

**Q.** For `O=C(N[C@@H](c1ccccc1F)C1CC1)c1ccc2[nH]nc(-c3ccc(N4C5CCC4COC5)cc3)c2c1`, which IC50 is on record?
**A.** The IC50 was 980 nM.

**Q.** With `CC(C)[C@H](NC(=O)c1ccc2[nH]nc(-c3ccc(N4C5CCC4COC5)cc3)c2c1)c1ccccc1Cl` as the compound, how does the IC50 read?
**A.** The IC50 was 1900 nM.

**Q.** Which IC50 does the source give for `O=C(N[C@H](c1ccccn1)C1CC1)c1ccc2[nH]nc(-c3ccc(N4C5CCC4COC5)cc3)c2c1` here?
**A.** The IC50 was 360 nM.

**Q.** Which IC50 does the source give for `O=C(N[C@@H](c1ccccn1)C1CCCC1)c1ccc2[nH]nc(-c3ccc(N4C5CCC4COC5)cc3)c2c1` here?
**A.** Its IC50 is 1400 nM.

biological target: T1, Dual specificity protein kinase TTK (Homo sapiens, UniProt P33981); assay: Inhibition of amino terminal GST-fused full length human TTK using His6-SUMO-TTK-N as substrate preincubated for 15 mins prior to ATP addition by indirect ELISA detection system; settings: not given
T1 sequence (P33981 whole entry): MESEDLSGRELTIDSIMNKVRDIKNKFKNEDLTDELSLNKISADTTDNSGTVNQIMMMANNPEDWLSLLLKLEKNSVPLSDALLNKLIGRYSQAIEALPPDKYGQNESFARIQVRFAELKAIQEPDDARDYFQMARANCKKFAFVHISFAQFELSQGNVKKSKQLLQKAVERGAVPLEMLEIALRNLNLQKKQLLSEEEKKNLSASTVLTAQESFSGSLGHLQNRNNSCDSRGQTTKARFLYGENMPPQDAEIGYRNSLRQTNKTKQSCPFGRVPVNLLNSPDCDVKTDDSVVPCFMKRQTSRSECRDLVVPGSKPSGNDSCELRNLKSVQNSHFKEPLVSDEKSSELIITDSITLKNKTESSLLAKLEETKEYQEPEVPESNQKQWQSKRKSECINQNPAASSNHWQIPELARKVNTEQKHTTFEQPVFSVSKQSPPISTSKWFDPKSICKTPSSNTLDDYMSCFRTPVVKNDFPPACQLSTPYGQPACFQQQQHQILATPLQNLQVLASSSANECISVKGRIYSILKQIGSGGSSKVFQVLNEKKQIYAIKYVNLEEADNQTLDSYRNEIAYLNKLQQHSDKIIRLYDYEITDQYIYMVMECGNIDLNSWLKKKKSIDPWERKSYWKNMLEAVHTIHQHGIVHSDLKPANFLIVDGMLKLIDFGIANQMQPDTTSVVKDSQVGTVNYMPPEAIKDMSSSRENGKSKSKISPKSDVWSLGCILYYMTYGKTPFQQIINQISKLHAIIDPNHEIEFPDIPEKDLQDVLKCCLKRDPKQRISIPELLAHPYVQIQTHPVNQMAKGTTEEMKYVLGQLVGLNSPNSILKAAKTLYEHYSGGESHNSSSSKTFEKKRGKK

**Q.** For `O=C(NCC1(N2CCOCC2)CCCCC1)c1ccc2[nH]nc(-c3ccc(N4C5CCC4COC5)cc3)c2c1`, which IC50 is on record?
**A.** Its IC50 is 1.1 nM.

**Q.** With `O=C(N[C@H](c1ccccn1)C1CC1)c1ccc2[nH]nc(-c3ccc(N4C5CCC4COC5)cc3)c2c1` as the compound, how does the IC50 read?
**A.** The IC50 was 1.4 nM.

biological target: Cytochrome P450 3A4 (Homo sapiens, UniProt P08684); assay: Inhibition of human CYP3A4 using BFC as substrate preincubated for 10 mins followed by enzyme/substrate addition measured after 30 mins by fluorescence assay; assay type: ADME; settings: not given
Sequence (P08684 whole entry): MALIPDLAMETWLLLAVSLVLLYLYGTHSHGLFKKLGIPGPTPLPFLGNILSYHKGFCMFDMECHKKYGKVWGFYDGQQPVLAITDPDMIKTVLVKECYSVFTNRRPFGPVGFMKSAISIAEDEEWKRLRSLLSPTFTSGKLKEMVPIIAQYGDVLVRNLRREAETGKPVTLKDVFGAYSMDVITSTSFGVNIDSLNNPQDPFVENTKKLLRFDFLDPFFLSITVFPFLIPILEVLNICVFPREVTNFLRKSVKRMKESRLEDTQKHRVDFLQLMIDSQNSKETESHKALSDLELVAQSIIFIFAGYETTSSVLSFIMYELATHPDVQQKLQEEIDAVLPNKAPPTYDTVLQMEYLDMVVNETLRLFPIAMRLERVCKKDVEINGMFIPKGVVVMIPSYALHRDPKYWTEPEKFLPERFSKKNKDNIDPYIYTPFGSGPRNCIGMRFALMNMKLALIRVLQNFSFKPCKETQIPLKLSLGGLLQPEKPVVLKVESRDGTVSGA

**Q.** Which IC50 does the source give for `O=C(N[C@@H](c1ccccc1F)C1CC1)c1ccc2[nH]nc(-c3ccc(N4C5CCC4COC5)cc3)c2c1` here?
**A.** Its IC50 is 240 nM.

**Q.** With `CC(C)[C@H](NC(=O)c1ccc2[nH]nc(-c3ccc(N4C5CCC4COC5)cc3)c2c1)c1ccccc1Cl` as the compound, how does the IC50 read?
**A.** Its IC50 is 60 nM.

**Q.** For `O=C(N[C@@H](c1ccccn1)C1CCCC1)c1ccc2[nH]nc(-c3ccc(N4C5CCC4COC5)cc3)c2c1`, which IC50 is on record?
**A.** The IC50 was 360 nM.

tested on: MDA-MB-468; assay: Cytotoxicity against human MDA-MB-468 cells after 5 days by sulforhodamine B assay; assay type: functional; settings: Homo sapiens, MDA-MB-468, 120 h
Summary of the method: (§1)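 Cancer lines were seeded at 800–6000 cells per well according to growth rate, 24 h before compound overlay. After culture, cells were fixed in situ and stained with sulforhodamine B. GI50 values were derived by curve fitting.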

**Q.** For `O=C(NCC1(N2CCOCC2)CCCCC1)c1ccc2[nH]nc(-c3ccc(N4C5CCC4COC5)cc3)c2c1`, which GI50 is on record?
**A.** The GI50 was 25 nM.

**Q.** Which GI50 does the source give for `O=C(N[C@H](c1ccccn1)C1CC1)c1ccc2[nH]nc(-c3ccc(N4C5CCC4COC5)cc3)c2c1` here?
**A.** Its GI50 is 15 nM.

tested on: not listed separately; assay: Cytotoxicity against human HCT116 cells after 5 days by sulforhodamine B assay; assay type: functional, HCT-116; settings: Homo sapiens, HCT-116, 120 h; summary of the method: as §1

**Q.** Which GI50 does the source give for `O=C(NCC1(N2CCOCC2)CCCCC1)c1ccc2[nH]nc(-c3ccc(N4C5CCC4COC5)cc3)c2c1` here?
**A.** The GI50 was 1 nM.

**Q.** Which GI50 does the source give for `O=C(N[C@H](c1ccccn1)C1CC1)c1ccc2[nH]nc(-c3ccc(N4C5CCC4COC5)cc3)c2c1` here?
**A.** The GI50 was 2 nM.

tested on: not listed separately; assay: Half life in rat liver microsomes at 1 uM by LC-MS analysis; assay type: ADME; settings: liver microsomes

**Q.** For `O=C(NCC1(N2CCOCC2)CCCCC1)c1ccc2[nH]nc(-c3ccc(N4C5CCC4COC5)cc3)c2c1`, which half-life at 1 µM is on record?
**A.** Its half-life at 1 µM is 9.6 min.

**Q.** With `O=C(N[C@H](c1ccccn1)C1CC1)c1ccc2[nH]nc(-c3ccc(N4C5CCC4COC5)cc3)c2c1` as the compound, how does the half-life at 1 µM read?
**A.** The half-life at 1 µM was greater than 60 min.

tested on: not listed separately; assay: Cytotoxicity against human OVCAR3 cells after 5 days by sulforhodamine B assay; assay type: functional, OVCAR-3; settings: Homo sapiens, OVCAR-3, 120 h

**Q.** For `O=C(NCC1(N2CCOCC2)CCCCC1)c1ccc2[nH]nc(-c3ccc(N4C5CCC4COC5)cc3)c2c1`, which GI50 is on record?
**A.** The GI50 was 17 nM.

**Q.** Which GI50 does the source give for `O=C(N[C@H](c1ccccn1)C1CC1)c1ccc2[nH]nc(-c3ccc(N4C5CCC4COC5)cc3)c2c1` here?
**A.** Its GI50 is 18 nM.

tested on: not listed separately; assay: Half life in mouse liver microsomes at 1 uM by LC-MS analysis; assay type: ADME; settings: liver microsomes

**Q.** For `O=C(NCC1(N2CCOCC2)CCCCC1)c1ccc2[nH]nc(-c3ccc(N4C5CCC4COC5)cc3)c2c1`, which half-life at 1 µM is on record?
**A.** The half-life at 1 µM was 2.7 min.

**Q.** For `O=C(N[C@H](c1ccccn1)C1CC1)c1ccc2[nH]nc(-c3ccc(N4C5CCC4COC5)cc3)c2c1`, which half-life at 1 µM is on record?
**A.** The half-life at 1 µM was greater than 60 min.

Source: ChEMBL document CHEMBL3421533, “The Discovery of Orally Bioavailable Tyrosine Threonine Kinase (TTK) Inhibitors: 3-(4-(heterocyclyl)phenyl)-1H-indazole-5-carboxamides as Anticancer Agents” (J Med Chem, 2015)
